Reference: ChEMBL document CHEMBL4732187, “Tetrahydroindazole inhibitors of CDK2/cyclin complexes” (Eur J Med Chem, 2021)
Calls of active or inactive are those of the source. The rule behind the calls is not given here.

Tests used:
CDK2/Cyclin A2 = CDK2/Cyclin A2 (Homo sapiens, UniProt P24941); assay: Inhibition of human N-terminal GST-tagged CDK2 (1 to 298 residues)/Cyclin A (174 to 432 residues) expressed in Escherichia coli Turner (DE3) cells assessed as reduction in ADP formation using PKTPKKAKKL as substrate by resorufin dye based fluorescence assay
[1] = Permeability across apical to basolateral side in MDCK cells assessed as drug recovery at 1 uM after 2 hrs by LC-MS/MS analysis; format: ADME, cell-based, Canis lupus familiaris; settings: dog
Outline: (§1)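 MDCK monolayers were washed twice with pre-warmed HBSS (10 mM HEPES, pH 7.4) and equilibrated for 30 min at 37 °C. Compound at 1 μM in HBSS (0.5% DMSO final) was added to the apical or the basolateral donor side. After 2 h at 37 °C, donor and receiver samples were quenched in cold methanol with internal standards and analysed by LC-MS/MS. Runs were in duplicate; 100 μM Lucifer Yellow checked monolayer integrity.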

[2] = Permeability across basolateral to apical side in MDCK cells at 1 uM after 2 hrs by LC-MS/MS analysis; format: ADME, cell-based, Canis lupus familiaris; settings: dog; outline: as §1
[3] = molecular target: Cyclin-dependent kinase 2/cyclin E1 (Homo sapiens, UniProt P24941); assay: Inhibition of CDK2/Cyclin E (unknown origin) using histone H1 as substrate preincubated for 20 mins followed by 33P-ATP addition and measured after 2 hrs by filter binding method; format: protein-complex assay
CDK2/Cyclin A1 = CDK2/Cyclin A1 (Homo sapiens, UniProt P24941); assay: Inhibition of CDK2/Cyclin A1 (unknown origin) using histone H1 as substrate preincubated for 20 mins followed by 33P-ATP addition and measured after 2 hrs by filter binding method; format: protein-complex assay
CDK2/Cyclin O = CDK2/Cyclin O (Homo sapiens, UniProt P22674+P24941); assay: Inhibition of CDK2/Cyclin-O (unknown origin) using histone H1 as substrate preincubated for 20 mins followed by 33P-ATP addition and measured after 2 hrs by filter binding method; format: protein-complex assay
[4] = molecular target: Cyclin-dependent kinase 2 (Homo sapiens, UniProt P24941); assay: Binding affinity to T7-tagged CDK2 (unknown origin) expressed in bacteriophage infected Escherichia coli BL21 incubated for 1 hr by magnetic beads based qPCR anlaysis
MCF7 = assay: Antiproliferative activity against human MCF7 cells assessed as reduction in cell viability up to 200 uM after 72 hrs by alamarBlue assay; format: functional, cell-based; settings: dose microM <=200, time 72.0 hrs
Outline: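 MCF-7 cells seeded at 5000 per well and incubated overnight at 37 °C, 5% CO₂, then exposed to 8 concentrations from 0.00256 μM to 200 μM for 72 h. alamarBlue was then added and incubated 90 min at 37 °C. Proliferating cells were read by fluorescence (ex 530 nm, em 590 nm). Staurosporine served as positive control.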

[5] = Apparent permeability across apical to basolateral side in MDCK cells at 1 uM after 2 hrs by LC-MS/MS analysis; format: ADME, cell-based, Canis lupus familiaris; settings: dog; outline: as §1
[6] = Efflux ratio of apparent permeability across basolateral to apical side over apical to basolateral side in MDCK cells at 1 uM after 2 hrs by LC-MS/MS analysis; format: ADME, cell-based, Canis lupus familiaris; settings: dog
Outline: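 MDCK monolayers washed twice with pre-warmed HBSS (10 mM HEPES, pH 7.4) and equilibrated 30 min at 37 °C. 1 μM working solution (0.5% DMSO final) added to apical or basolateral donor side, 37 °C for 2 h, run in duplicate. Donor and receiver samples quenched in cold methanol with internal standards and quantified by LC-MS/MS. Monolayer integrity checked by Lucifer Yellow (100 μM) leakage.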

[7] = Apparent permeability across basolateral to apical side in MDCK cells at 1 uM after 2 hrs by LC-MS/MS analysis; format: ADME, cell-based, Canis lupus familiaris; settings: dog; outline: as §1

Row | SMILES | IC50 (CDK2/Cyclin A2) | other results
1 | CC(=O)Nc1ccc(-n2nc(C)c3c2C(Br)C(C)(C)CC3=O)nc1 (stereo not drawn) | 3.6 µM | 
2 | Cc1nn(-c2ccccn2)c2c1C(=O)CC(C)(C)C2Sc1ccccc1 (stereo not drawn) | 12 µM | 
3 | Cc1cccnc1-n1nc(C)c2c1C(Br)C(C)(C)CC2=O (stereo not drawn) | > 1000 µM | 
4 | Cc1nn(-c2ccc(NS(C)(=O)=O)cn2)c2c1C(=O)CC(C)(C)C2Br (stereo not drawn) | 19 µM | 
5 | Cc1nn(-c2ccccn2)c2c1C(=O)CC(C)(C)C2N(C)C (stereo not drawn) | 630 µM | 
6 | Cc1nn(-c2ccc3ccccc3c2)c2c1C(=O)CC(C)(C)C2Br (stereo not drawn) | 37 µM | 
7 | Cc1nn(-c2ccccn2)c2c1C(=O)CC(C)(C)C2N=[N+]=[N-] (stereo not drawn) | 4.5 µM | 
8 | Cc1nn(-c2ccc(C(F)(F)F)cn2)c2c1C(=O)CC(C)(C)C2Br (stereo not drawn) | 6.7 µM | 
9 | Cc1nn(-c2cnccn2)c2c1C(=O)CC(C)(C)C2Br (stereo not drawn) | 97 µM | 
10 | Cc1ccc(NC(=O)c2ccc(CN3CCN(C)CC3)cc2)cc1Nc1nccc(-c2cccnc2)n1 [IMATINIB] |  | Drug recovery [1]: 56.6%; Drug recovery [2]: 69.9%
11 | CC1(C)CC(=O)c2cnn(-c3ccccn3)c2C1Br (stereo not drawn) | 160 µM | 
12 | Cc1nn(-c2ccccn2)c2c1C(=O)CC(C)(C)C2C (stereo not drawn) | 200 µM | 
13 | Cc1nn(-c2ncccc2C(F)(F)F)c2c1C(=O)CC(C)(C)C2Br (stereo not drawn) | 460 µM | 
14 | Cc1nn(-c2ccc(N)cn2)c2c1C(=O)CC(C)(C)C2Br (stereo not drawn) | 4.6 µM | 
15 | Cc1nn(-c2ccccn2)c2c1C(=O)CC(c1ccccc1)C2Br (stereo not drawn) | > 1000 µM | 
16 | Cc1nn(-c2ncccc2C(F)(F)F)c2c1C(=O)C(Br)C(C)(C)C2 (stereo not drawn) | 230 µM | 
17 | Cc1nn(-c2ccccn2)c2c1C(O)CC(C)(C)C2Br (stereo not drawn) | 560 µM | 
18 | COC(=O)CC(=O)Nc1ccc(-n2nc(C)c3c2C(Br)C(C)(C)CC3=O)nc1 (stereo not drawn) | 2.7 µM | 
19 | Cc1nn(-c2ccc(Cl)nn2)c2c1C(=O)CC(C)(C)C2Br (stereo not drawn) | 26 µM | 
20 | Cc1nn(-c2ccccn2)c2c1C(=O)NCC(C)(C)C2 | > 1000 µM | 
21 | Cc1nn(-c2ccccn2)c2c1C(=O)CC(C)C2Br (stereo in doubt) | 4.8 µM | 
22 | Cc1nn(-c2ccccn2)c2c1C(=O)CC(C)(C)C2O (stereo not drawn) | 110 µM | 
23 | Cc1nn(-c2ccccn2)c2c1C(=O)CC(C)(C)C2 | 110 µM | 
24 | Cc1nn(-c2ccccn2)c2c1C(=O)CCC2Br (stereo not drawn) | 130 µM | 
25 | Cc1nn(-c2ccccn2)c2c1C(=O)CC(C)(C)C2N (stereo not drawn) | 350 µM | 
26 | Cc1cccnc1-n1nc(C)c2c1CC(C)(C)C(Br)C2=O (stereo not drawn) | 180 µM | 

Row | SMILES | IC50 (CDK2/Cyclin A2) | other results
27 | C[C@H]1O[C@@H](O[C@H]2[C@@H](O)C[C@H](O[C@H]3[C@@H](O)C[C@H](O[C@H]4CC[C@@]5(C)[C@H](CC[C@@H]6[C@@H]5C[C@@H](O)[C@]5(C)[C@@H](C7=CC(=O)OC7)CC[C@]65O)C4)O[C@@H]3C)O[C@@H]2C)C[C@H](O)[C@@H]1O [DIGOXIN] |  | Drug recovery [1]: 77.1%; Drug recovery [2]: 83.7%
28 | COc1cccc(-n2nc(C)c3c2C(Br)C(C)(C)CC3=O)n1 (stereo not drawn) | 2.1 µM | 
29 | Cc1nn(-c2ccccn2)c2c1C(=O)NCC(C)(C)C2Br (stereo not drawn) | 12 µM | 
30 | Cc1nn(-c2nccs2)c2c1C(=O)CC(C)(C)C2Br (stereo not drawn) | 2.2 µM | IC50 [3]: 2.3 nM; IC50 (CDK2/Cyclin A1): 24.3 nM; IC50 (CDK2/Cyclin O): 33.1 nM; Kd [4]: 4.8 µM; Activity (MCF7): inactive
31 | Cc1nn(CCC#N)c2c1C(=O)CC(C)(C)C2Br (stereo not drawn) | > 1000 µM | 
32 | Cc1nn(-c2ccccn2)c2c1C(=O)CC(C(C)C)C2Br (trans isomer) | 130 µM | 
33 | Cc1nn(-c2ccccn2)c2c1C(=O)CC(C)(C)C2S(=O)(=O)c1ccccc1 (stereo not drawn) | 107 µM | 
34 | Cc1nn(-c2ccccn2)c2c1C(=O)CC(C)(C)C2F (stereo not drawn) | 21 µM | 
35 | Cc1ccc(-n2nc(C)c3c2C(Br)C(C)(C)CC3=O)nc1 (stereo not drawn) | 7.5 µM | 
36 | Cc1nn(-c2ccccn2)c2c1NC(=O)CC(C)(C)C2 | > 1000 µM | 
37 | CC(C)Cc1nn(-c2ccccn2)c2c1C(=O)CC(C)(C)C2Br (stereo not drawn) | 820 µM | 
38 | COCCc1ccc(OCC(O)CNC(C)C)cc1 (stereo not drawn) [METOPROLOL] |  | Drug recovery [1]: 90.7%; Papp A→B at 2 h, 1 µM [5]: 26.9 ×10⁻⁶ cm/s; Drug recovery [2]: 90.4%; Ratio [6]: 0.79; Papp B→A at 2 h, 1 µM [7]: 21.2 ×10⁻⁶ cm/s
39 | Cc1nn(-c2ccc(Cl)cn2)c2c1C(=O)CC(C)(C)C2Br (stereo not drawn) | 3 µM | 
40 | Cc1nn(-c2nc3ccccc3s2)c2c1C(=O)CC(C)(C)C2Br (stereo not drawn) | > 1000 µM | 
41 | Cc1nn(-c2ncccn2)c2c1C(=O)CC(C)(C)C2Br (stereo not drawn) | 9.3 µM | 
42 | CC1(C)CC(=O)c2cnn(-c3ccccn3)c2C1 | > 1000 µM | 
43 | Cc1nn(-c2ccc(NS(N)(=O)=O)cn2)c2c1C(=O)CC(C)(C)C2Br (stereo not drawn) | 2.4 µM | 
44 | Cc1nn(-c2ccncc2)c2c1C(=O)CC(C)(C)C2Br (stereo not drawn) | 10.5 µM | 
45 | Cc1nn(-c2ccccn2)c2c1C(=O)CC(C)(C)C2Cl (stereo not drawn) | 4.9 µM | 
46 | Cc1nn(-c2ccccn2)c2c1/C(=N/O)CC(C)(C)C2Br (stereo not drawn) | 59 µM | 
47 | COC1c2c(c(C)nn2-c2ccccn2)C(=O)CC1(C)C (stereo not drawn) | 46 µM | 
48 | Cc1nn(-c2ccc([N+](=O)[O-])cn2)c2c1C(=O)CC(C)(C)C2Br (stereo not drawn) | 3.1 µM | 
49 | Cc1nn(-c2ccncn2)c2c1C(=O)CC(C)(C)C2Br (stereo not drawn) | 1.5 µM | IC50 [3]: 8.9 nM; IC50 (CDK2/Cyclin A1): 46.4 nM; IC50 (CDK2/Cyclin O): 41.6 nM; Kd [4]: 4.5 µM; Activity (MCF7): inactive
50 | Cc1nn(-c2ccccn2)c2c1C(=O)CC(C)C2Br (cis isomer) | 31 µM | 
51 | Cc1nn(-c2ccccn2)c2c1C(=O)CC(C(C)C)C2Br (stereo in doubt) | 470 µM | 
52 | Cc1nn(S(=O)(=O)c2ccc([N+](=O)[O-])cc2)c2c1C(=O)CC(C)(C)C2Br (stereo not drawn) | > 1000 µM | 
